Assays:
Assay type in all cases: functional, cell-based
[1] = test system: A2780; experiment: Antiproliferative activity against human A2780 cells after 96 hrs by CellTiter-Glo luminescent cell viability assay; conditions: A2780, 96 h
[2] = test system: MDA-MB-435; experiment: Antiproliferative activity against human MDA-MB-435 cells after 96 hrs by CellTiter-Glo luminescent cell viability assay; conditions: MDA-MB-435, 96 h
Method in brief: (§1)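 Cells were cultured with compound present continuously at 0.3–10000 nM, or without compound, for 96 h. Growth was read by ATP luminescence (CellTiter-Glo). IC50 is the concentration giving 50% growth inhibition versus untreated cells. Vinblastine served as the positive control. Two separate replicate experiments were run.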

[3] = test system: HT-29; experiment: Antiproliferative activity against human HT29 cells after 96 hrs by CellTiter-Glo luminescent cell viability assay; conditions: HT-29, 96 h; method in brief: as §1
[4] = Antiproliferative activity against human HS22T1 cells after 96 hrs by CellTiter-Glo luminescent cell viability assay; conditions: HS22T1, 96 h; method in brief: as §1
[5] = test system: U-937; experiment: Antiproliferative activity against human U937 cells after 96 hrs by CellTiter-Glo luminescent cell viability assay; conditions: U-937, 96 h; method in brief: as §1

Row | SMILES | IC50 [1] [nM] | IC50 [2] [nM] | IC50 [3] [nM] | IC50 [4] [nM] | IC50 [5] [nM]
1 | CC(=O)O[C@]12OC[C@@]3(C)C(=O)C=C[C@@](C)([C@@H]13)[C@H]1[C@@H](O)[C@H](OC(=O)C(C)C)[C@@]3(C)[C@H](c4ccoc4)C[C@H]4O[C@]43[C@]1(C)C2=O [MALLEASTRONE A] | 490 | 410 | 240 | 240 | 200
2 | CC[C@H](C)C(=O)O[C@H]1[C@H](O)[C@@H]2[C@@]3(C)C=CC(=O)[C@]4(C)CO[C@](OC(C)=O)(C(=O)[C@@]2(C)[C@@]25O[C@@H]2C[C@@H](c2ccoc2)[C@]15C)[C@H]34 [MALLEASTRONE B] | 630 | 340 | 220 | 230 | 190
3 | CC(=O)O[C@]12OC[C@@]3(C)C(=O)C[C@@H](O)[C@@](C)([C@@H]13)[C@H]1[C@@H](O)[C@H](OC(=O)C(C)C)[C@@]3(C)[C@H](c4ccoc4)C[C@H]4O[C@]43[C@]1(C)C2=O [MALLEASTRONE C] | 18000 | – | – | – | –
4 | CC[C@]1(O)C[C@@H]2CN(CCc3c([nH]c4ccccc34)[C@@](C(=O)OC)(c3cc4c(cc3OC)N(C)[C@H]3[C@@](O)(C(=O)OC)[C@H](OC(C)=O)[C@]5(CC)C=CCN6CC[C@]43[C@@H]65)C2)C1 [VINBLASTINE] | – | 0.27 | 0.53 | 1.38 | 0.49

Reference: ChEMBL document CHEMBL1144723, “Antiproliferative limonoids of a Malleastrum sp. from the Madagascar rainforest” (J Nat Prod, 2008)
